Laboratory results taken from ChEMBL document CHEMBL1142728, “Design and optimization of tricyclic phtalimide analogues as novel inhibitors of HIV-1 integrase” (J Med Chem, 2005).

What was measured:
[1] = tested on: Human immunodeficiency virus 1; assay: Log of cytotoxic concentration against human immunodeficiency virus type 1 using cell-based replication assay in MT-4 cells; type: functional, MT4
In short: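 Mock-infected MT4 cells (150 000 cells/mL) get the same compound concentration range and are incubated 3 days at 37 °C, 5% CO2, in parallel with the HIV-infected cultures. Toxicity is scored as reduced GFP reporter expression. CC50/pCC50 come from dose-response curves of percent inhibition.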

[2] = target: T1, Human immunodeficiency virus type 1 integrase (Human immunodeficiency virus 1, UniProt Q7ZJM1); assay: Log of inhibitory concentration against human immunodeficiency virus type 1 integrase
T1 sequence (Q7ZJM1 whole entry): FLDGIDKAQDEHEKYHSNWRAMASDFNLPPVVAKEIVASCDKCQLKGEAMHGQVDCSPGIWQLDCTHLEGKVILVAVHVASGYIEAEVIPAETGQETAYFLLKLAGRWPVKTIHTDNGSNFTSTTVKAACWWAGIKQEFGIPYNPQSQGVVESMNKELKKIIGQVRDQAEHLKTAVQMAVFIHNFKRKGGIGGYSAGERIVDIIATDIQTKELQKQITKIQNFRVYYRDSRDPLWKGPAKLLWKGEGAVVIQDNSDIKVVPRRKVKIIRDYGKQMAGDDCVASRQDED
In short: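 Strand transfer ELISA using recombinant His-tagged HIV-1 integrase expressed in E. coli BL21(DE3). 20 nM biotinylated processed viral DNA substrate is preincubated with 300 nM integrase for 5 min at 37 °C. Serial compound dilutions and 50 nM target DNA are then added in 20 mM Hepes pH 7.5, 25 mM NaCl, 5 mM MnCl2, 2 mM DTT, 50 µg/mL BSA and incubated 2 h at 37 °C. Products are captured on streptavidin plates, detected with anti-FITC peroxidase antibody and read by chemiluminescence.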

[3] = tested on: Human immunodeficiency virus 1; assay: Log of effective concentration against human immunodeficiency virus type 1 using cell-based replication assay in MT-4 cells; type: functional, organism-based; conditions: Human immunodeficiency virus 1, MT4
In short: (§1)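 MT4 cells (150 000 cells/mL) infected with HIV-1/LAI wild type at 200 CCID50, with serial compound concentrations in 384-well format. Replication is read as GFP expression driven by HIV-tat acting on an LTR-GFP reporter. Incubation 3 days at 37 °C, 5% CO2. EC50/pEC50 are taken from dose-response curves of percent inhibition.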

[4] = target: T1, Human immunodeficiency virus type 1 integrase; assay: Inhibitory concentration against human immunodeficiency virus type 1 integrase
[5] = tested on: Human immunodeficiency virus 1; assay: Effective concentration against human immunodeficiency virus type 1 using cell-based replication assay in MT-4 cells; type: functional, organism-based; conditions: Human immunodeficiency virus 1, MT4; in short: as §1

Row | SMILES | pCC50 [1] | IC50 [2] [µM] | EC50 [3] [µM] | IC50 [4] [µM] | EC95 [5] [µM]
1 | Cc1ccc2c(O)c3c(c(O)c2n1)C(=O)N(Cc1cccc(Br)c1)C3=O | 4.78 | 0.257 | 7.59 |  | 
2 | CC(C)Oc1ccc(Cc2ccccc2)cc1/C(O)=C/C(=O)C(=O)O |  |  |  | 0.05 | 
3 | O=C1c2c(c(O)c3nccnc3c2O)C(=O)N1Cc1ccc(OC(F)(F)F)cc1 | 5.6 | 2.04 | 1.35 |  | 
4 | O=C1c2c(c(O)c3nccnc3c2O)C(=O)N1Cc1ccc(-c2ccccc2F)cc1 | 4.83 | 1 | 14.8 |  | 
5 | O=C1c2c(c(O)c3nccnc3c2O)C(=O)N1Cc1cc(F)cc(F)c1 | <4.49 | 0.372 | 16.6 |  | 
6 | O=C1c2c(c(O)c3nccnc3c2O)C(=O)N1Cc1cc(Cl)cc(Cl)c1 | 4.72 | 0.186 | 0.724 |  | 
7 | O=C1c2c(c(O)c3nccnc3c2O)C(=O)N1Cc1ccncc1 | <4.49 | 6.76 | > 32.4 |  | 
8 | O=C1c2c(c(O)c3nccnc3c2O)C(=O)N1c1ccc2c(c1)OCO2 | <4.49 | 10 | > 32.4 |  | 
9 | CN1C(=O)c2c(c(O)c3nccnc3c2O)C1=O | <4.49 | 49 | > 32.4 |  | 
10 | O=C1c2c(c(O)c3ccccc3c2O)C(=O)N1Cc1ccc(F)cc1 | 4.59 | > 100 | 20 |  | 
11 | O=C(c1ccccc1)N1CCC(N2C(=O)c3c(c(O)c4nccnc4c3O)C2=O)CC1 | <4.49 | 2.4 | > 32.4 |  | 
12 | O=C1c2c(c(O)c3ncccc3c2O)C(=O)N1Cc1cccc(Br)c1 | 5.21 | 0.38 | 3.09 |  | 
13 | COc1ccc(CN2C(=O)c3c(c(O)c4nccnc4c3O)C2=O)cc1 | 4.64 | 0.562 | 3.63 |  | 
14 | O=C1c2c(c(O)c3nccnc3c2O)C(=O)N1C1CCCC1 | 4.55 | 10.5 | > 32.4 |  | 
15 | COc1ccc(OC)c(CN2C(=O)c3c(c(O)c4nccnc4c3O)C2=O)c1 | 4.73 | 0.776 | 4.79 |  | 
16 | O=C1c2c(c(O)c3nccnc3c2O)C(=O)N1CCc1ccc2c(c1)OCO2 |  | 1.41 | 11 |  | 
17 | O=C1c2c(c(O)c3nccnc3c2O)C(=O)N1Cc1cccc(F)c1 | 4.77 | 0.562 | 5.37 |  | 
18 | O=C1c2c(c(O)c3nccnc3c2O)C(=O)N1Cc1cccc(C(F)(F)F)c1 | 4.77 | 0.427 | 9.77 |  | 
19 | O=C1c2c(c(O)c3nccnc3c2O)C(=O)N1Cc1cccc(Br)c1 | 4.49 | 0.209 | 7.41 |  | 
20 | O=S1(=O)CCCCN1c1nc(/C(O)=N/Cc2ccc(F)cc2)c(O)c2ncccc12 |  |  |  | 0.01 | 0.1
21 | O=C1c2c(c(O)c3nccnc3c2O)C(=O)N1Cc1ccccc1Br | 4.75 | 0.631 | 15.1 |  | 

Row | SMILES | pCC50 [1] | IC50 [2] [µM] | EC50 [3] [µM] | IC50 [4] [µM] | EC95 [5] [µM]
22 | O=C1c2c(c(O)c3nccnc3c2O)C(=O)N1CC1CCCCC1 | 5.19 | 2.19 | 3.47 |  | 
23 | O=C1c2c(c(O)c3nccnc3c2O)C(=O)N1CCc1ccccc1 | 5.23 | 2.04 | 4.9 |  | 
24 | O=C1c2c(c(O)c3nccnc3c2O)C(=O)N1Cc1ccc(-c2ccccc2)cc1 | 5.47 | 1.45 | 2.57 |  | 
25 | O=C1c2c(c(O)c3nccnc3c2O)C(=O)N1C1CCNCC1 | <4.49 | > 100 | > 32.4 |  | 
26 | C[C@H](c1ccccc1)N1C(=O)c2c(c(O)c3nccnc3c2O)C1=O | 4.76 | 1.05 | 10.2 |  | 
27 | O=C1c2c(c(O)c3nccnc3c2O)C(=O)N1Cc1ccc(F)c(Cl)c1 | 4.7 | 0.178 | 3.09 |  | 
28 | O=C1c2c(c(O)c3nccnc3c2O)C(=O)N1Cc1ccc(F)cc1 | 4.69 | 0.417 | 1.55 |  | 
29 | O=C1c2c(c(O)c3nccnc3c2O)C(=O)N1Cc1cccc(Cl)c1 | 4.73 | 0.219 | 0.977 |  | 
30 | COc1ccccc1CN1C(=O)c2c(c(O)c3nccnc3c2O)C1=O | 4.81 | 0.813 | 3.8 |  | 
31 | Cc1ccc(CN2C(=O)c3c(c(O)c4nccnc4c3O)C2=O)cc1 | 4.86 | 1.58 | 1.78 |  | 
32 | O=C1c2c(c(O)c3nccnc3c2O)C(=O)N1Cc1cccc(-c2ccccc2F)c1 | 4.82 | 0.501 | 13.2 |  | 
33 | O=C1c2c(c(O)c3nccnc3c2O)C(=O)N1Cc1ccc(Br)cc1F | 5.11 | 0.437 | 2.4 |  | 
34 | O=C1c2c(c(O)c3nccnc3c2O)C(=O)N1Cc1ccc(Cl)cc1 | 5.58 | 0.417 | 0.269 |  | 
35 | COc1cccc(OC)c1CN1C(=O)c2c(c(O)c3nccnc3c2O)C1=O | 5.09 | 2 | 5.37 |  | 
36 | COc1ccc(CN2C(=O)c3c(c(O)c4nccnc4c3O)C2=O)c(OC)c1 | 4.77 | 0.427 | 13.5 |  | 
37 | O=C1c2c(c(O)c3nnccc3c2O)C(=O)N1Cc1cccc(Br)c1 | <4.49 | 3.63 | 21.4 |  | 
38 | COc1cccc(CN2C(=O)c3c(c(O)c4nccnc4c3O)C2=O)c1OC | 4.72 | 0.427 | 4.9 |  | 
39 | C[C@@H](c1ccccc1)N1C(=O)c2c(c(O)c3nccnc3c2O)C1=O | 4.81 | 2.04 | 15.1 |  | 
40 | O=C1c2c(c(O)c3nccnc3c2O)C(=O)N1Cc1ccc(Cl)c(Cl)c1 | 5.05 | 0.112 | 0.912 |  | 
41 | O=C1c2c(c(O)c3nccnc3c2O)C(=O)N1Cc1cc(Br)ccc1F | 5.38 | 0.355 | 0.447 |  | 
42 | O=C1c2c(c(O)c3nccnc3c2O)C(=O)N1Cc1ccc2c(c1)OCO2 | <4.49 | 0.562 | 3.16 |  | 
